What all share (assay type): in vivo, human
A short description of data set [1]: Plasma pharmacokinetics, phase 1b multiple-dose drug-drug interaction study. Particulars: for plasma exposure on coadministration, result in words: verinurad: with allopurinol 300 mg, colchicine: with verinurad 10 mg. The procedure, abridged:
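Adult males with gout were randomized 1:1 to two sequences. They took a once-daily oral xanthine oxidase inhibitor 300 mg or urate reabsorption inhibitor 10 mg alone (days 1–7), both (days 8–14), then the other agent (days 15–21). Fasted overnight, no food 4 h postdose. Plasma was sampled days −1, 7, 14, 21 predose to 24 h. Parent and metabolite were measured by LC-MS/MS (methanol precipitation, isotope internal standards). Noncompartmental Tmax, Cmax, AUC0‐24; geometric LS mean ratio combo/alone.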

A short description of another data set: Urine pharmacokinetics. Particulars: for Ae0‐24: urine; for Ae0‐24 / CLR0‐24: geometric LS mean (95% CI).
The subject of the next data set is serum uric acid. In words: Serum uric acid pharmacodynamics in adult male subjects with gout. Particulars: verinurad 10 mg, allopurinol 300 mg, once daily for 7 days, alone or combined. The procedure, abridged:
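Adult males with gout received a once-daily oral xanthine oxidase inhibitor 300 mg, a urate reabsorption inhibitor 10 mg, or both for 7 days each in a randomized crossover sequence. Fasted overnight before sampling. Serum was drawn days 7, 14, 21 predose to 24 h postdose, with extra predose points day 1, and uric acid measured by a central lab. Read-out is maximum % change from time-matched day −1 baseline.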

In the next data set the test system is urine uric acid. The data set can be described thus: Urine uric acid pharmacodynamics. Particulars: for CLUR, Mean (SD) / FEUA, Mean (SD) / AeUR, Change From Baseline (%) / CLUR, Change From Baseline (%) / FEUA, Change From Baseline (%) / AeUR, Mean (SD) / AeUR, %Change From Baseline / CLUR, %Change From Baseline / FEUA, %Change From Baseline: ALLO 300 mg or both; for AeUR, Change From Baseline (%) / CLUR, Change From Baseline (%) / FEUA, Change From Baseline (%) / AeUR, %Change From Baseline / CLUR, %Change From Baseline / FEUA, %Change From Baseline: mean (SD). The procedure, abridged:
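Total-catch urine was collected days 1, 7, 8, 14, 21 in intervals from 0–1 to 22–24 h postdose. Water: 240 mL on waking and at 22 h, 160 mL frequently postdose. Uric acid and creatinine were assayed centrally. AeUR = concentration × volume; CLUR = AeUR/plasma urate AUC same interval; fractional excretion = (CLUR/CrCl) × 100; rate = AeUR/interval hours. % change uses time-matched day −1 baseline.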

Where [2] appears, read: VERU 10 mg + ALLO 300 mg compared with allopurinol alone.
Where [3] appears, read: VERU 10 mg + ALLO 300 mg compared with allopurinol alone, plasma.
Where [4] appears, read: treatment ALLO 300 mg once daily.
The mark [5] stands for this setting: treatment VERU 10 mg + ALLO 300 mg once daily.
The mark [6] stands for this setting: 0‐ to 12‐hour interval, VERU 10 mg.
The mark [7] stands for this setting: 0‐ to 12‐hour interval, multiple daily doses VERU 10 mg.
[8] abbreviates: 0‐ to 24‐hour interval, VERU 10 mg.
Where [9] appears, read: 12‐ to 24‐hour interval, VERU 10 mg.
Setting [10] is: VERU 10 mg + ALLO 300 mg compared with allopurinol alone, plasma, listed as oxypurinol.
The mark [11] stands for this setting: treatment VERU 10 mg once daily.

Entries after “also recorded” stand apart in the source; their conditions may differ.

The results in this text go back to PMC6099444 (Journal of Clinical Pharmacology, 2018).

As for `Oc1ncnc2[nH]ncc12` [Allopurinol, allopurinol], the “AUC on coadministration of verinurad, result in words” value in data set [1] (setting [2]) is on record as “unaffected; also recorded: unaltered”. Moreover, in data set [1] (setting [3]), the “increase in Cmax on coadministration of verinurad” value was 33%. The Cmax in data set [1] (treatment ALLO 300 mg once daily, plasma, geometric LS mean (95% CI)) is given as 1.13 (0.89‐1.43) μg/mL. The “Ae0‐24” value in “Urine pharmacokinetics” (setting [4]) is 25.4 (22.1‐29.2) mg. For the same molecule, the “Ae0‐24” value in “Urine pharmacokinetics” (setting [5]) is given as 22.7 (19.2‐26.9) mg. For the same molecule, in the data set with serum uric acid, the “maximum decrease in serum urate” value is recorded as 43%. In addition, in the data set on urine uric acid (0-24 h, allopurinol 300 mg), the “decrease in 24 hr fractional excretion of urate compared with baseline” value is 12.0% and the “decrease in CLUR compared with baseline” value came out at 8.5%. In addition, in the data set with urine uric acid (0-24 h, allopurinol 300 mg alone or with verinurad 10 mg), the “decrease in 24‐hour AeUR compared with baseline” value is on record as 47.4%. In addition, in the data set with urine uric acid (setting [6]), the “CLUR, Mean (SD)” value is 6.50 (1.18) mL/min; the “FEUA, Mean (SD)” value was 4.06 (0.47) %; the “AeUR, Change From Baseline (%)” value was −46.8 (7.3) %; the “CLUR, Change From Baseline (%)” value is on record as −6.0 (12.0) %. Also, in the data set on urine uric acid (setting [6]), the “FEUA, Change From Baseline (%)” value is recorded as −9.7 (9.2) %. For the same molecule, in the data set on urine uric acid (setting [7]), the “AeUR, Mean (SD)” value is on record as 231 (45) mg. In the data set with urine uric acid (setting [8]), the “AeUR, Mean (SD)” value is listed as 363 (73) mg; the “CLUR, Mean (SD)” value is reported as 5.00 (1.13) mL/min; the “FEUA, Mean (SD)” value is 3.69 (0.59) %; the “AeUR, %Change From Baseline” value is −47.4 (7.6) %. Besides, in the data set on urine uric acid (setting [8]), the “CLUR, %Change From Baseline” value is on record as −8.50 (14.8) % and the “FEUA, %Change From Baseline” value is recorded as −12.0 (12.2) %. Also, in the data set with urine uric acid (2‐3 hour urine collection interval postdose, allopurinol 300 mg), the “decrease in rate of uric acid excretion” value is 46%. Moreover, in the data set with urine uric acid (setting [9]), the “CLUR, Mean (SD)” value was 3.62 (1.30) mL/min; the “FEUA, Mean (SD)” value is recorded as 3.19 (0.62) %; the “AeUR, Change From Baseline (%)” value was −45.4 (14.5) %; the “CLUR, Change From Baseline (%)” value is −9.4 (23.2) %. Also, in the data set with urine uric acid (setting [9]), the “FEUA, Change From Baseline (%)” value was −7.6 (14.6) %. In addition, in the data set with urine uric acid (highest mean rate, 2‐3 hour urine collection interval postdose (combination 2‐3 and 3‐4 hour), verinurad 10 mg, allopurinol 300 mg), the “maximum rate of uric acid excreted in urine compared with the maximum observed baseline rate” value is reported as −46%.
For the molecule `COc1cc2c(c(OC)c1OC)-c1ccc(OC)c(=O)cc1[C@@H](NC(C)=O)CC2` [Colchicine, colchicine, reference compound], the “plasma exposure on coadministration, result in words” value in data set [1] is reported as “unaltered”.
`O=c1[nH]c(=O)c2c[nH]nc2[nH]1` [Oxypurinol, oxypurinol]: the results for the “decrease in AUC on coadministration of verinurad” value in data set [1] (setting [3]) and in data set [1] (setting [10]) were 38% and “approximately 38%”, respectively. The “decrease in Cmax on coadministration of verinurad” value in data set [1] (setting [3]) was 32%; in data set [1] (setting [10]) it was “approximately 32%”. In data set [1] (male, human, plasma, oral, 300 mg), this molecule showed a Cmax of 12800 ng/mL. In addition, the “increase in renal clearance on coadministration of verinurad” value in “Urine pharmacokinetics” (setting [2]) is 93%. The “increase in urinary excretion on coadministration of verinurad” value in “Urine pharmacokinetics” (setting [2]) was determined as 19%. Moreover, the “Ae0‐24” value was 231 (216‐248) mg in “Urine pharmacokinetics” (setting [4]) and 275 (262‐290) mg in the data set “Urine pharmacokinetics” (setting [5]).
`CC(C)(Sc1ccncc1-c1ccc(C#N)c2ccccc12)C(=O)O` [Verinurad]: the “plasma exposure on coadministration, result in words” value in data set [1] is “unaffected”. Besides, in “Urine pharmacokinetics” (setting [5]), the “CLR0‐24” value is 9.75 (7.73‐12.3) mL/min and the “Ae0‐24” value is 67.2 (51.7‐87.4) μg. For the same molecule, in the data set “Urine pharmacokinetics” (setting [11]), the “CLR0‐24” value is 9.28 (7.43‐11.6) mL/min and the “Ae0‐24” value was 66.8 (51.8‐86.1) μg. Further, the “maximum decrease in serum urate” value in the data set with serum uric acid came out at 51%. Besides, in the data set on urine uric acid (setting [6]), the “CLUR, Mean (SD)” value is reported as 16.3 (4.57) mL/min; the “FEUA, Mean (SD)” value is 11.6 (3.77) %; the “AeUR, Change From Baseline (%)” value is given as 21.4 (23.3) %; the “CLUR, Change From Baseline (%)” value is 153 (77.0) %. Besides, the “FEUA, Change From Baseline (%)” value with urine uric acid (setting [6]) is listed as 160 (96.6) %. Moreover, the “AeUR, Mean (SD)” value with urine uric acid (setting [7]) was 490 (71) mg. In addition, in the data set on urine uric acid (setting [8]), the “AeUR, Mean (SD)” value is reported as 739 (84) mg; the “CLUR, Mean (SD)” value was 11.5 (2.74) mL/min; the “FEUA, Mean (SD)” value is 9.19 (3.28) %; the “AeUR, %Change From Baseline” value is reported as 9.9 (21.5) %. In the data set on urine uric acid (setting [8]), the “CLUR, %Change From Baseline” value is listed as 122 (105) % and the “FEUA, %Change From Baseline” value is 77.4 (36.0) %. In the data set on urine uric acid (setting [9]), the “AeUR, Mean (SD)” value is 250 (52) mg; the “CLUR, Mean (SD)” value is listed as 6.74 (0.96) mL/min; the “FEUA, Mean (SD)” value is recorded as 5.88 (1.78) %; the “AeUR, Change From Baseline (%)” value is reported as 4.2 (48.0) %. In addition, in the data set with urine uric acid (setting [9]), the “CLUR, Change From Baseline (%)” value was 95.5 (148) % and the “FEUA, Change From Baseline (%)” value is on record as 49.9 (21.9) %.
